In ChEMBL document CHEMBL1147157, “Virtual screening for novel openers of pancreatic K(ATP) channels” (J Med Chem, 2007):

Legend:
[1] = molecular target: Sulfonylurea receptor 1, Kir6.2 (Homo sapiens, UniProt Q09428+Q14654); experiment: Activity at Kir6.2/SUR1 KATP channels expressed in HEK293 cells assessed as repolarization of tolbutamide-induced membrane depolarization; format: cell-based
[2] = molecular target: Sulfonylurea receptor 1, Kir6.2 (Homo sapiens) (UniProt Q14654+Q09428); experiment: Activity at Kir6.2/SUR1 KATP channels expressed in HEK293 cells assessed as repolarization of tolbutamide-induced membrane depolarization relative to BPDZ73; format: cell-based
Outline: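 HEK 293 cells stably expressing human Kir6.2/SUR1, seeded on poly(lysine)-coated plates, cultured 2 days. Membrane-potential fluorescent dye (ex 490/em 550 nm) in loading buffer/HBSS with 10 µM tolbutamide, 34 °C; fluorescence read before and 5-10 min after compound.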

[3] = Inhibition of insulin release from rat INS-1E cells

Sequence of Sulfonylurea receptor 1, Kir6.2 (Q14654 whole entry): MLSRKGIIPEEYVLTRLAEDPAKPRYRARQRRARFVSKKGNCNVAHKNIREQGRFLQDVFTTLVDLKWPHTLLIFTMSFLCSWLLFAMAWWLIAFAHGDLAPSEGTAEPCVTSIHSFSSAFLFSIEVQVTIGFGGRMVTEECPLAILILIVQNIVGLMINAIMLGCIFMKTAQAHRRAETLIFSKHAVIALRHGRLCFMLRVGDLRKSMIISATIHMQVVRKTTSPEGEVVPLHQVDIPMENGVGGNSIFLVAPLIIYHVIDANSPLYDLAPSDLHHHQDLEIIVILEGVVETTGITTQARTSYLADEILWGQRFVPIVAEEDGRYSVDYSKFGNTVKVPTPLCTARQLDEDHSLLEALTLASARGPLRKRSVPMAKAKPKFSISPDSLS
Sequence of Sulfonylurea receptor 1, Kir6.2 (Q09428 whole entry): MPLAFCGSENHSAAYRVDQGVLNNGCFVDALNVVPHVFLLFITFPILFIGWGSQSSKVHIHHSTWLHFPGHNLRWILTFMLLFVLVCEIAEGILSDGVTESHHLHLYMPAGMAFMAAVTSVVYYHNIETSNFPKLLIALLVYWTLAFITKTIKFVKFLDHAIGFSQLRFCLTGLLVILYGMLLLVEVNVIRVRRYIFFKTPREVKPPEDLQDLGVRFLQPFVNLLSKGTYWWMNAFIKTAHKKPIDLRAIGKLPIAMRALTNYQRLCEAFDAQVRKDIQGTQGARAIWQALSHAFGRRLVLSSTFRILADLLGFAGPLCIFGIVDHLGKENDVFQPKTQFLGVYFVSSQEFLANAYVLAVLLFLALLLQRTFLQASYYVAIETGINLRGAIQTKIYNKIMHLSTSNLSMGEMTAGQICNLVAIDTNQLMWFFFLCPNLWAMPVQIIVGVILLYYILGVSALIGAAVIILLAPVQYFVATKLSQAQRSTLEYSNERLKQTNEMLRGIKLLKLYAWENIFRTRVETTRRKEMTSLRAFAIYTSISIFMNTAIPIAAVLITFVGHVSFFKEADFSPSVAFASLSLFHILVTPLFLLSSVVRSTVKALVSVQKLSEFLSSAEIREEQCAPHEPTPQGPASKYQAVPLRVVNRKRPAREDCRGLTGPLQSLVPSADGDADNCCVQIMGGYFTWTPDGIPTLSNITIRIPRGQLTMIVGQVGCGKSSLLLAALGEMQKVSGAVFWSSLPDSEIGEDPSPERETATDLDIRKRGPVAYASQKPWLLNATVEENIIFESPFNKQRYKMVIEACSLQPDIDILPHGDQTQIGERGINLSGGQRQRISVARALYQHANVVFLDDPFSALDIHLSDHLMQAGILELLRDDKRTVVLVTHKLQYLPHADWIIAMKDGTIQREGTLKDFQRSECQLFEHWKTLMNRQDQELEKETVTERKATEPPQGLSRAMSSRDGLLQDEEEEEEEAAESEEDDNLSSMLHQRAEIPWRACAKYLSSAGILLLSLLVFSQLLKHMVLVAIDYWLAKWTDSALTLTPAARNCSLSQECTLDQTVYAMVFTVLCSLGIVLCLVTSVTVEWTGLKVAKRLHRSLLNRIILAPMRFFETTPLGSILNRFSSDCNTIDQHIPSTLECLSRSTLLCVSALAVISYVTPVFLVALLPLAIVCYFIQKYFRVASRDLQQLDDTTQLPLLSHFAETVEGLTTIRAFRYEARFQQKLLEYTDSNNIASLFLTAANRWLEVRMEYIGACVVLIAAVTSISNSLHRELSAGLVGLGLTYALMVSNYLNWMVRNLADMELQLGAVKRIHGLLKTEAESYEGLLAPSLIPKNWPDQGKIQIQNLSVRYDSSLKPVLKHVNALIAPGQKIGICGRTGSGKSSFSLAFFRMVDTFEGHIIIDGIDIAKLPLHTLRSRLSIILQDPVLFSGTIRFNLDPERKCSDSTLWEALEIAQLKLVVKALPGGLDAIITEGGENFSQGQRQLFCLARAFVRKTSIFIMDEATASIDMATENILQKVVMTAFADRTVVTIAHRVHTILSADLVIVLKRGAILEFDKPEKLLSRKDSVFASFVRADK

EC50 [3] [µM]	SMILES	EC50 [1] [µM]	Emax [2] [%]	IC50 [3] [µM]
	NC(=O)c1ccccc1NS(=O)(=O)c1ccc(Cl)cc1	> 30	47	
	COc1ccc2nc(C(F)(F)F)c(C#N)c(N)c2c1	15	160	25
	CC(=O)Nc1nc2ccccc2n1CCN1CCCC1	> 30	55	
	O=c1[nH]cnc2ncc(-c3ccccc3)nc12	> 30	84	
	OCCn1c(-c2ccc(F)cc2)cs/c1=N\c1ccc(F)cc1	21	105	18
	O=C(Nc1nccs1)c1c(O)c2cc(Cl)ccc2oc1=O	> 30	171	56
20.3	CC1=Nc2ccc(Cl)cc2S(=O)(=O)N1 [DIAZOXIDE]			
	COc1ccc2[nH]c(N3CCCCC3)nc2c1	> 30	52	
	N#Cc1c(-c2ccccc2)c(-c2ccccc2)n[nH]c1=O	> 30	55	
	CC(C)NC1=NS(=O)(=O)c2cc(Cl)ccc2N1	0.25	100	0.94
